In ChEMBL document CHEMBL2169848, “Synthesis physicochemical profile and PAMPA study of new NO-donor edaravone co-drugs” (Bioorg Med Chem, 2012):
Calls of active or inactive are those of the source. The calls are words filed in the database; no cut-off is given here.

How the values were obtained:
Mus musculus = experiment: AUC (0 to 24 hrs) in mouse assessed isosorbide mononitrate as at 10 mg/kg, po after 24 hrs; assay type: ADME, organism-based, Plasma; design: time < 24 hr, dose 10 mg/kg, route oral; details: in vivo
Procedure, shortened: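 Mice dosed orally at 10 mg/kg in imwitor742/tween80 50/50; blood drawn at fixed times over 24 h and precipitated with 3 volumes acetonitrile. Nitrite converted to naphtotriazole with DAN (1 mM, 10 µL per 200 µL sample) at room temperature and measured by LC-MS/MS against a 0.01-10 µM NAT calibration; basal level and conversion factor from spikes; AUC0-24h.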

Liver [1] = experiment: Induction of nitrate production in Wistar rat liver homogenate at 200 uM after 5 hrs by griess method; assay type: functional, tissue-based
Procedure, shortened: (§1)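 Male Wistar rat liver homogenate (6.4 mg protein/mL; 2 mM GSH, 1 mM NADPH; Tris-HCl/KCl pH 7.4; 37 °C) with compound at 200 µM final. Deproteinized filtrate mixed with Griess reagent: nitrite after 10 min at 37 °C; nitrite+nitrate after VCl3 reduction, 45 min at 37 °C. Absorbance at 540 nm, calibration 1–100 µM. Expressed as %mol per mol compound, n = 3.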

Liver [2] = experiment: Induction of nitrite production in Wistar rat liver homogenate at 200 uM after 5 hrs by griess method; assay type: functional, tissue-based; procedure, shortened: as §1
[3] = Half life in 5% DMSO/0.1 M KCl by RP-HPLC analysis; assay type: physicochemical; details: for half-life: 5% DMSO/0.1 M KCl
Procedure, shortened: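 10 mM DMSO stock added to water with 0.1 M KCl to give 5% DMSO (v/v), then filtered. Room temperature. Compound followed by RP-HPLC (C18, methanol/water gradient, 240 nm), calibration 1–200 µM. Half-life from n = 3.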

[4] = Half life in 0.1 M HCl/MeOH 60/40 (v/v) mixture by RP-HPLC analysis; assay type: physicochemical
Procedure, shortened: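 Methanolic compound solution (0.5 mM, 2 mL) diluted to 10 mL with 0.1 M HCl/MeOH 60/40 (v/v) and kept at 37 °C. Aliquots taken at intervals and analysed by RP-HPLC (C18, acetonitrile/water gradient, 240 nm) with calibration over 1–200 µM. Half-life from n = 3.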

[5] = Half life in human serum at 250 uM by RP-HPLC analysis; assay type: ADME, cell-free
Procedure, shortened: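 Compound added from a 10 mM methanol stock to human serum (male AB plasma) at 37 °C, final 250 µM. Aliquots taken at intervals and deproteinized with acetonitrile containing 0.1% TFA, then centrifuged and filtered. Analysed by RP-HPLC. Half-life from n = 3.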

[6] = Half life in Wistar rat liver homogenate at 200 uM by RP-HPLC analysis; assay type: ADME, tissue-based
Procedure, shortened: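 Liver from male Wistar rats (200–250 g), 20% homogenate spun at 8000g. Incubated at 37 °C in Tris-HCl/KCl 100/150 mM, pH 7.4, with 6.4 mg protein/mL, 2 mM GSH and 1 mM NADPH. Compound 200 µM final, added from a 10 mM acetonitrile stock. Aliquots deproteinized with cold acetonitrile and analysed by RP-HPLC. Half-life from n = 3.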

[7] = Lipophilicity, log P of the compound in octanol-buffer at pH 7 by HPLC analysis; assay type: physicochemical
Procedure, shortened: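 Retention measured by isocratic RP-HPLC on an RP-amide-C16 column at 30 °C. Mobile phase was pH 7.0 phosphate buffer/methanol, 30–70%, ionic strength 20 mM; uracil used as dead-time marker. log kw extrapolated from at least four methanol ratios, each injected at least three times. Converted to logPoct via a reference line of 63 compounds.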

Thoracic aorta [8] = experiment: Vasodilatory activity in Wistar rat denuded thoracic aorta assessed as inhibition of L-phenylephrine-induced contraction; assay type: functional, tissue-based
Procedure, shortened: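 Endothelium-denuded thoracic aorta strips from male Wistar rats (180–200 g) in gassed Krebs-type buffer at 37 °C, pH 7.4. Strips equilibrated 1.5 h, then contracted with 1 µM L-phenylephrine. Cumulative concentrations added at plateau and isometric tension recorded. EC50 (±SEM) in µM from at least five experiments.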

Thoracic aorta [9] = experiment: Vasodilatory activity in Wistar rat thoracic aorta assessed as inhibition of L-phenylephrine-induced contraction in presence of 1 uM 1H-[1,2,4]oxadiazolo[4,3-a]quinoxalin-1-one; assay type: functional, tissue-based
Procedure, shortened: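 Same rat aorta strip protocol with 1 µM L-phenylephrine precontraction. 1 µM ODQ was added 5 min before contraction, pre-incubating for at least 30 min before the vasodilator. Isometric recording; EC50 (±SEM) in µM from at least five experiments.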

[10] = Permeability of the compound by PAMPA-HDM method; assay type: ADME
Procedure, shortened: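 96-well polycarbonate filters impregnated with 5% hexadecane in hexane. Donor held compound in water with 5% DMSO and 100 mM KCl; acceptor held the same medium. Incubated at room temperature with shaking at 150 rpm for 1–6 h. Both compartments quantified by RP-HPLC. logPe and retention R calculated with correction for hydrolysis; membrane integrity checked by electrical resistance.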

Compound	half-life [4]	half-life at 250 µM [5]	half-life at 200 µM [6]	logD [7]	inhibition (Thoracic aorta [8])	EC50 (Thoracic aorta [9])	EC50 (Thoracic aorta [8])	also measured
O=[N+]([O-])O[C@H]1CO[C@H]2[C@@H]1OC[C@H]2O[N+](=O)[O-] [ISOSORBIDE DINITRATE]	–	–	–	–	–	–	–	AUC (Mus musculus): 2352 µM·min
Cc1cc(OC(=O)OCCCCC(CO[N+](=O)[O-])O[N+](=O)[O-])n(-c2ccccc2)n1 (stereo not given)	3.1 h	< 1 min	< 1 min	4.63	–	–	–	Activity (Liver [1]): Active; Activity (Liver [2]): Active; half-life [3]: 6 h
O=C(O)c1ccc(CCCO[N+](=O)[O-])cc1	–	–	–	–	Dose-dependent effect	> 100 µM	–	–
O=C(O)c1ccc(OCC(CO[N+](=O)[O-])O[N+](=O)[O-])cc1 (stereo not given)	–	–	–	–	Dose-dependent effect	–	–	–
O=[N+]([O-])OCCCCCCO	–	–	–	–	Dose-dependent effect	> 100 µM	1.5 µM	–
Cc1cc(OC(=O)OCCCCCCO[N+](=O)[O-])n(-c2ccccc2)n1	4 h	< 1 min	< 1 min	4.39	–	–	–	half-life [3]: 25 h
CC(C)(CCCCO[N+](=O)[O-])C(=O)O	–	–	–	–	Dose-dependent effect	> 100 µM	8.9 µM	–
Cc1cc(OC(=O)C(C)(C)CO[N+](=O)[O-])n(-c2ccccc2)n1	1.9 h	1.9 min	< 1 min	3.55	–	–	–	half-life [3]: 36 h
Cc1cc(OC(=O)c2ccc(CCCO[N+](=O)[O-])cc2)n(-c2ccccc2)n1	13 h	4 min	< 1 min	4.76	–	–	–	t1/2 [3]: ND(Insoluble); log Pe [10]: ND(Insoluble)
CC(C)(CO[N+](=O)[O-])C(=O)O	–	–	–	–	Dose-dependent effect	> 100 µM	13 µM	–
O=[N+]([O-])OCCCO [ABRUCOMSTAT]	–	–	–	–	Dose-dependent effect	> 100 µM	4 µM	–
Cc1cc(OC(=O)c2ccc(OCCCO[N+](=O)[O-])cc2)n(-c2ccccc2)n1	35 h	5 min	< 1 min	4.74	–	–	–	t1/2 [3]: ND(Insoluble); log Pe [10]: ND(Insoluble)
